Bioassay records deposited in PubChem by Johns Hopkins Ion Channel Center.
Sampled rows, rich in hits. Any-hit rate of the full collection: about 2.3%.
TRPC6 act – mouse TRPC6 channel activation | Q61143 | HEK293-TRPC6 membrane potential dye fluorescence; active compounds read high | B-score at 10 µM | 310,000 compounds, 0.13% hits | AID 2550;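 active means B-score of the integrated fluorescence ratio above library mean plus 3 SD, and starting fluorescence ratio within library mean plus 5 SD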;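 further: higher score means more depolarization so channel activation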
TRPC4 PAM – allosteric potentiators of mouse TRPC4 channel. Q9QUQ5. HEK293 TRPC4beta/mu-opioid, DAMGO EC20, Fluo-4 Ca2+ flux; active compounds read high. B-score at 10 µM. 310,000 compounds, 0.42% hits. AID 2227;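 active means B-score of calcium response area above 5 SD of library B-scores, with initial fluorescence ratio within 5 SD of library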;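 further: B-score of integrated fluorescence ratio over time as area under calcium response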
Target sequence (Q9QUQ5 whole entry, looked up): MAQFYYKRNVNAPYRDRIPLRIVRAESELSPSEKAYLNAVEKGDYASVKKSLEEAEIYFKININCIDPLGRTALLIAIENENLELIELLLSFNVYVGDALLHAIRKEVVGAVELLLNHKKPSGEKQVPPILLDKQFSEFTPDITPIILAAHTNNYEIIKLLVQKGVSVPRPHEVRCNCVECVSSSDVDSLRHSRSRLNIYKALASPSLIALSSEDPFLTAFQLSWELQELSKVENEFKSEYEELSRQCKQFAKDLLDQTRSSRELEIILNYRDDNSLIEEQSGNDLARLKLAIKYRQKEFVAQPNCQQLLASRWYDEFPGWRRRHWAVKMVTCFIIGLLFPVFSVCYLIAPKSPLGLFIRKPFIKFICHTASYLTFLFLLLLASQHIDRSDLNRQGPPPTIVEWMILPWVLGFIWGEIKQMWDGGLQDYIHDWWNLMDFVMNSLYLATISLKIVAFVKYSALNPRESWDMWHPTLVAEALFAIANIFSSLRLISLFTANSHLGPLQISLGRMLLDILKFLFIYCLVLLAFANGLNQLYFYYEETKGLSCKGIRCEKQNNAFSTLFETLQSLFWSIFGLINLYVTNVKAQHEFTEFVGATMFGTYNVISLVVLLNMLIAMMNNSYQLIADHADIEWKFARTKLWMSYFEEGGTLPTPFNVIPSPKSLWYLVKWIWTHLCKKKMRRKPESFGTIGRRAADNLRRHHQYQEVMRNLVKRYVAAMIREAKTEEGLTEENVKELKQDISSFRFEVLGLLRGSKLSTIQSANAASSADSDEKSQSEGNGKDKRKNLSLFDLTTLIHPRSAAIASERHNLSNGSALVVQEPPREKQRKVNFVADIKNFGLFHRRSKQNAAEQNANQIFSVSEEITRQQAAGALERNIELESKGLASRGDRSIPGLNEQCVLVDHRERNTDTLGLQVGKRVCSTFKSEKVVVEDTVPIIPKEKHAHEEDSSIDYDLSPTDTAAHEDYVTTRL
TRPC4 act – activators of mouse TRPC4 channel; HEK293 TRPC4beta/mu-opioid, Fluo4 calcium fluorescence; active compounds read high; AID 2237; B-score at 10 µM; 310,000 compounds, 0.49% hits; Q9QUQ5;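 active means B-score above 5 SD of library B-scores, and initial fluorescence ratio not above library mean plus 5 SD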;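 further: positive B-score marks a calcium rise read as TRPC4 activation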
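Material: HEK293 stable line with TRPC4beta plus mu-opioid receptor; technique: Fluo4 calcium-sensitive dye fluorescence, kinetic, 1 Hz baseline; timing: Fluo4 dye loading 45 min at room temperature, 110 s recording; controls: assay buffer as low control, maximal DAMGO as high control; read-out: integrated baseline-normalised fluorescence ratio, converted to per-well B score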
TRPC6 inh – inhibitors of mouse TRPC6 channel | B-score at 10 µM | 310,000 compounds, 1.1% hits | HEK293-TRPC6, membrane potential dye, ACh-evoked depolarization; active compounds read low;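 active means B-score under library mean minus 3 SD, initial fluorescence not abnormally high, positive integrated signal ratio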;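 further: B-score derived from integrated fluorescence ratio over the kinetic read; more negative B-score means stronger inhibition of depolarization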
TRPC4 block – blocks the mouse TRPC4 cation channel | Q9QUQ5 | HEK293 TRPC4beta/mu-opioid, DAMGO-evoked Fluo4 calcium flux; active compounds read low | B-score at 10 µM | 300,000 compounds, 0.39% hits | AID 2247;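 active means B-score over 3 SD under the library average, no early fluorescence shift, positive overall ratio signal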
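Material: HEK293 cells with stable TRPC4beta plus mu-opioid receptor expression; probe or stimulus: DAMGO in two steps, submaximal then maximal; technique: Fluo4 calcium fluorescence by kinetic imaging, 5 s 1 Hz baseline; measure: integrated fluorescence ratio relative to baseline, converted to per-well B score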
TRPC4 sel inh 2 – second selectivity test of TRPC6 inhibitors: effect on mouse TRPC4; shares compounds with TRPC6 inh; HEK293 TRPC4/MOR, membrane potential dye fluorescence; channel activated by saturating DAMGO dose; inhibition, % at 10 µM; 920 compounds, 42% hits; AID 2776;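 active means compounds whose fluorescence signal differed from control wells by over 3 SD, either direction, in both duplicate plates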
TRPC4 spec – mouse TRPC4 off-target activity of TRPC6 inhibitors; AID 2777; shares compounds with TRPC6 inh; activity change, negative = inhibition, % at 10 µM; HEK293 TRPC4/mu-opioid, membrane potential fluorescence; 920 compounds, 61% hits;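 active means rise or fall in signal beyond 3 SD of buffer-only wells in both replicate plates, either sign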;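 further: integrated kinetic ratio of fluorescence range over baseline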
HEK293 MPD ctr 2-1 – parental HEK293 nonspecific activity of TRPC6 inhibitors, second screen. signal change vs control, % at 10 µM. parental HEK293 membrane potential dye fluorescence; maximal acetylcholine challenge after compound addition. 920 compounds, 31% hits. AID 2779. shares compounds with TRPC6 inh;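 active means membrane potential signal moving either way by over 3 SD of the maximum-effect control, in both duplicate plates, meaning non-specific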
HEK293 MPD ctr-1 – counter-screen for TRPC6 inhibitors: effect in parental HEK293 cells; shares compounds with TRPC6 inh; parental HEK293 membrane potential dye fluorescence; membrane potential signal change, % at 10 µM; 920 compounds, 60% hits;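 active means membrane potential signal shifting up or down by more than 3 SD of buffer-only wells, on both duplicate plates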
HEK293 MPD ctr-2 – parental HEK293 nonspecific activity of TRPC6 modulators; 2,400 compounds, 51% hits; membrane potential signal change, % at 10 µM; AID 488924; membrane potential dye fluorescence; shares compounds with TRPC6 inh;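 active means membrane potential signal moves up or down beyond 5 SD from buffer-only wells, on both duplicate plates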
HEK293 MPD ctr 2-2 – second check of TRPC6 modulator effects in parental HEK293 cells; 2,400 compounds, 14% hits; membrane potential dye fluorescence; after compound, maximal acetylcholine stimulation; shares compounds with TRPC6 inh; inhibition, % at 10 µM;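 active means membrane potential signal drops by more than 5 SD from the mean control signal, in both duplicate plates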;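 further: plate controls were acetylcholine ECmax control wells for no effect and buffer only wells for full effect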
TRPC4/MOR mod – selectivity of TRPC6 modulators against mouse TRPC4; shares compounds with TRPC6 inh; HEK293 TRPC4/mu-opioid, membrane potential fluorescence; percent change from control (negative = decrease, positive = increase), % at 10 µM; 2,400 compounds, 69% hits; AID 488927;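 active means membrane potential signal moved up or down beyond 5 SD of buffer control wells, in both duplicate plates, actives on both sides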;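 further: plate controls were assay buffer wells for no effect and DAMGO maximal-effect wells for full effect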
TRPC4/MOR inh 2 – second check of whether TRPC6 modulators also affect mouse TRPC4; 2,400 compounds, 55% hits; inhibition, % at 10 µM; shares compounds with TRPC6 inh; AID 488928; HEK293 TRPC4/mu-opioid, membrane potential dye fluorescence; stimulated with maximal-effect DAMGO;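 active means drop in membrane potential signal beyond 5 SD of the control wells in both duplicate plates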;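 further: TRPC4 counter screen for TRPC6 hits run under conditions tuned for TRPC6 not TRPC4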
TRPC6 inh conf – mouse TRPC6 inhibitor confirmation. shares compounds with TRPC6 inh. HEK293-TRPC6, membrane potential dye, ACh-evoked depolarization. inhibition, % at 10 µM. 3,300 compounds, 43% hits;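 active means fluorescence ratio falls more than 5 SD below the full-stimulation control mean, in both duplicate runs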;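 further: integrated fluorescence ratio of peak minus minimum over baseline after agonist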
TRPC6 act confirm – confirmation of mouse TRPC6 activators | shares compounds with TRPC6 inh | HEK293-TRPC6 membrane potential dye fluorescence, FDSS | activation, % at 10 µM | 2,800 compounds, 11% hits;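 active means ratio signal rise beyond 5 SD above unstimulated control wells' mean, seen in both duplicate runs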;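 further: plate controls were buffer EC0 wells for no effect and acetylcholine ECmax response for full effect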
* marks the source's active call; other numbers are inactive results; i = inactive; / = not tested or not shown.

SMILES	TRPC6 act	TRPC4 PAM	TRPC4 act	TRPC6 inh	TRPC4 block	HEK293 MPD ctr-2	HEK293 MPD ctr 2-2	TRPC4/MOR mod	TRPC4/MOR inh 2	TRPC6 inh conf	TRPC6 act confirm	others
COc1cccc(OC)c1OCCNCC1COc2ccccc2O1 (stereo not drawn)	i	i	i	-5.6*	i	144%*	i	27%*	38%*	i	/
NC1C2CN(c3nc4c(cc3F)c(=O)c(C(=O)O)cn4-c3ccc(F)cc3F)CC12 (stereo not drawn)	i	i	i	-5.6*	i	-274%*	i	-46%*	i	i	i
CS(=O)(=O)N1CCN(c2ccc(NC(=O)c3cc4ccccc4o3)cc2)CC1	i	i	i	i	i	/	/	/	/	/	/
COc1ccc(C(=O)/C(C#N)=N/Nc2ccc([N+](=O)[O-])cc2)cc1	i	i	i	-5.7*	i	i	i	i	i	i	i
CCc1cc(C(=O)N2CCCC(C(=O)c3ccc(Oc4ccccc4)cc3)C2)n(C)n1 (stereo not drawn)	i	i	i	i	i	/	/	/	/	/	/
CCOC(=O)CSc1nc2sc3c(c2c(=O)n1C1CCCCC1)CCN(C)C3	i	i	i	-5.6*	i	i	i	8.0%*	46%*	i	i
Cc1ccc(NS(=O)(=O)c2cc(C(=O)Nc3cccnc3)ccc2C)cc1	i	i	i	i	i	/	/	/	/	/	/
CCOC(=O)C1CCN(C(=O)C2CCN(S(=O)(=O)c3ccc4ccccc4c3)CC2)CC1	i	i	i	i	i	/	/	/	/	/	/
COc1cc(/C=C2\SC(=S)N(NS(=O)(=O)c3ccc(C)cc3)C2=O)ccc1O	23*	i	i	i	i	614%*	i	90%*	29%*	i	110%*
CCCCN(CC)CCNC(=O)c1cc2c(=O)[nH]c3ccc(C)cc3c2s1	i	i	i	-6.3*	i	186%*	i	35%*	i	60%*	/
CN(C)c1ccc(N=Nc2cccc3ccoc23)cc1	i	i	i	-5.8*	i	i	i	i	41%*	i	i
O=c1c2cc(Br)ccc2nc2n1CCCCC2	i	i	i	-7.8*	i	/	/	/	/	i	i	TRPC4 sel inh 2=i;TRPC4 spec=i;HEK293 MPD ctr 2-1=i;HEK293 MPD ctr-1=i
CC(=O)n1cc([C@H]2C=C(C(=O)N3CCOCC3)O[C@@H](OCCCCO)C2)c2ccccc21	i	i	i	i	i	/	/	/	/	/	/
CCOC(=O)c1c(NC(=O)COC)sc(C)c1C	i	i	i	i	i	/	/	/	/	/	/
CCN(CC(=O)Nc1c(F)cccc1F)C(=O)C1(c2ccccc2)CC1	i	i	i	i	i	/	/	/	/	/	/
COc1cccc(CC2(CO)CCN(Cc3cnc(N4CCOCC4)s3)CC2)c1	i	i	i	i	i	/	/	/	/	/	/
NS(=O)(=O)c1ccc(NC(=S)NCc2ccc3c(c2)OCO3)cc1	i	i	i	-6.8*	i	i	i	i	i	i	i
COc1ccc(CCNC(=O)c2cc3c(=O)n4ccccc4nc3n(CCN3CCOCC3)c2=N)cc1	i	i	i	-5.7*	i	i	i	74%*	86%*	i	i
COCC1CCCCN1C(=O)c1ccc2nc(Cc3ccc(OC)c(OC)c3)oc2c1 (stereo not drawn)	i	i	i	i	i	/	/	/	/	/	/
CC(C)c1ccc(S(=O)(=O)N2CCN(C(=O)C3CC3C)CC2)cc1 (stereo not drawn)	16*	i	i	-10*	i	i	i	17%*	i	112%*	145%*
Cc1ccc(NS(=O)(=O)c2cccc(C(=O)NCCCN3CCCC3=O)c2)cc1	i	i	i	i	i	/	/	/	/	/	/
O=[N+]([O-])c1cccc(-c2nnc(SCc3cccnc3)o2)c1	i	i	i	i	i	/	/	/	/	/	/
O=C(CCn1c(=O)[nH]c2ccsc2c1=O)N1CCN(c2ccc([N+](=O)[O-])cc2)CC1	i	i	i	i	i	/	/	/	/	/	/
COc1ccccc1CN1CCN(C(CC(C)C)c2nnnn2Cc2cccs2)CC1 (stereo not drawn)	i	i	i	-7.2*	i	/	/	/	/	i	/	TRPC4 sel inh 2=9.5%*;TRPC4 spec=47%*;HEK293 MPD ctr 2-1=231%*;HEK293 MPD ctr-1=18%*
O=C(COc1ccc(Cl)cc1)NCc1ccccc1	i	i	i	i	i	/	/	/	/	/	/
CCc1ccccc1OCC(=O)NC1CCCC1	i	i	i	-5.8*	i	112%*	i	20%*	i	41%*	/
COc1ccc2[nH]c(C(=O)N(C)c3ccc(F)cc3F)cc2c1	i	i	i	i	i	/	/	/	/	/	/
Cc1ccccc1CN1CCCC(C(=O)Nc2ccc(-c3ccn[nH]3)cc2)C1 (stereo not drawn)	i	i	i	i	i	/	/	/	/	/	/
Clc1ccc(OCCCCCN2CCCC2)c(Br)c1	i	i	i	-5.1*	i	121%*	i	22%*	34%*	i	/
